Experimental data taken from article PMC6605687 (The Journal of General Physiology, 2019).
Changes are numbered by the printed parent chain.

What was measured:
Format in all cases: cell-based
rP2X2 Thr184Val = biological target: T1, rP2X2 Thr184Val (Rattus norvegicus, UniProt P49653, T184V); test: Two-electrode voltage clamp, oocytes expressing rP2X2 Thr184Val
T1 sequence (P49653 1-472 T184V): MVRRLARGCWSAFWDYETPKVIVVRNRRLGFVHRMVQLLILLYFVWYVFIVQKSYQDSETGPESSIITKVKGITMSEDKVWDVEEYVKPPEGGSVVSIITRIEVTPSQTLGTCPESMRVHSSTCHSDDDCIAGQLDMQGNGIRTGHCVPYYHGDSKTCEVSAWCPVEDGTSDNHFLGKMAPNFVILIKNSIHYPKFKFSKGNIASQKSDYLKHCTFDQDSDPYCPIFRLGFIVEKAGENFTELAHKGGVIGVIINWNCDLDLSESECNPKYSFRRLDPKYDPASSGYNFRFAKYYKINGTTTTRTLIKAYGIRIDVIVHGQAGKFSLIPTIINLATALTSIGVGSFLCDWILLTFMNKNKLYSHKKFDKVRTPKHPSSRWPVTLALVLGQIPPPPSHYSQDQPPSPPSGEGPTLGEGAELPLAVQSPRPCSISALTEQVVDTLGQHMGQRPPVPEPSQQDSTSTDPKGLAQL
In short: (§1)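 Mutations were made by site-directed mutagenesis. Xenopus oocytes were injected with rP2X2 mRNA and incubated in L-15 at 18°C. Two-electrode voltage clamp was done 1–2 days later at −40 mV under ND96 perfusion (pH 7.4). ATP concentration-response currents were normalised and fitted to a one-component Hill equation for EC50 and Hill coefficient. Results are mean ± SEM, tested by one-way ANOVA with Dunnett's test against WT.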

rP2X2-3T receptors = biological target: T2, rP2X2-3T receptors (Rattus norvegicus, UniProt P49653, C348T/C430T/C9T); test: Single channel outside-out patch-clamp recordings, HEK-293 cells; settings: agonist 1 µM, mean ± SEM
T2 sequence (P49653 1-472 C9T/C348T/C430T): T1 sequence (P49653 1-472 T184V) with C9T, V184T, C348T, C430T
In short: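 HEK-293 cells were co-transfected by calcium phosphate with rP2X2-3T DNA plus GFP DNA to mark transfected cells, then recorded within 24 h. Outside-out patches were held at −120 mV. Pipette contained 147 NaF, 10 EGTA and 10 HEPES (mM, pH 7.3). Agonist at 1, 10 or 100 µM in extracellular saline (pH 7.3) was applied by fast perfusion for 10 s per 12-s sweep, at 1-min intervals. Amplitudes came from Gaussian fits to all-points histograms, with 2–5 sweeps averaged per patch.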

rP2X2 Lys69Gln = biological target: T3, rP2X2 Lys69Gln (Rattus norvegicus, UniProt P49653, K69Q); test: Two-electrode voltage clamp, oocytes expressing rP2X2 Lys69Gln; settings: for EC50: EC50, Lys69Gln
T3 sequence (P49653 1-472 K69Q): T1 sequence (P49653 1-472 T184V) with K69Q, V184T
In short: as §1

rP2X2 Arg290Gln = biological target: T4, rP2X2 Arg290Gln (Rattus norvegicus, UniProt P49653, R290Q); test: Two-electrode voltage clamp, oocytes expressing rP2X2 Arg290Gln
T4 sequence (P49653 1-472 R290Q): T1 sequence (P49653 1-472 T184V) with V184T, R290Q
In short: as §1

EC50 (rP2X2 Thr184Val): 3.2 mM | Fold increase in EC50 (reduction in sensitivity), Thr184Val versus WT (rP2X2 Thr184Val; Thr184Val compared with WT): 100 fold | SDopen (SD of the open state amplitude) (rP2X2-3T receptors): 1.02 ± 0.1 | EC50 (rP2X2 Lys69Gln): > 5 mM | EC50 (rP2X2 Lys69Gln; mean ± SEM): 16.6 mM | nH (Hill coefficient) (rP2X2 Lys69Gln; Lys69Gln): 2.4 ± 0.1 | EC50 (rP2X2 Arg290Gln): 4.9 mM
SMILES: Nc1ncnc2c1ncn2[C@@H]1O[C@H](COP(=O)(O)OP(=O)(O)OP(=O)(O)O)[C@@H](O)[C@H]1O [ATP, Adenosine 5′-triphosphate]
